# High-throughput results deposited in PubChem BioAssay by several laboratories.
# Cl transport mod = KCC2 (human) Cl- transport modulation; AID 1456; B-score of Tl+ flux slope (higher = more flux/activation; lower = inhibition) at 10 µM; actives 2.2% (n = 190,000); Q9H2X9; KCC2 cells, thallium flux FluoZin-2 fluorescence;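 active means thallium flux slope and its plate-corrected score both differing from the plate sample mean at a set confidence after two filtering rounds, in either direction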;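 further: slope of fluorescence scaled to starting intensity during 10 to 20 s after thallium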
# ROMK primary = modulates human ROMK potassium channel activity; P48048; Tet-inducible ROMK, thallium flux fluorescence; actives lie on both sides; B-score at 10 µM; actives 2% (n = 130,000); AID 1918;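 active means signal ratio slope over the read window, or its plate-corrected B-score, at least 3 SD from the plate mean, either direction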;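 further: B-score of the F/F0 ratio slope over 7 to 12 s after thallium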
# Target sequence (P48048 whole entry, looked up): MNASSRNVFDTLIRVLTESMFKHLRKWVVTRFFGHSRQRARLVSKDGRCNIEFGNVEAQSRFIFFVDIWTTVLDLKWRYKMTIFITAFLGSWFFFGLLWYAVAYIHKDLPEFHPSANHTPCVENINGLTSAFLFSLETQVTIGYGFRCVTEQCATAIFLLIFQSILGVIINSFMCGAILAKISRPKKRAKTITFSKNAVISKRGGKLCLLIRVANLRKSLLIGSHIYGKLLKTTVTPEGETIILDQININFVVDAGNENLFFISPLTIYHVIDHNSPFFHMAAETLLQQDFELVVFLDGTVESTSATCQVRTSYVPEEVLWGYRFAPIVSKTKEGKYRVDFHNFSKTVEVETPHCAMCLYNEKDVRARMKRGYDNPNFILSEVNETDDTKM
# Autophagy HCS = alters autophagy in cells | MEF GFP-LC3 puncta imaging; test concentration mostly 10 µM | calls only at 10 µM (by protocol) | actives 0.98% (n = 190,000);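 active means percentage of spot-positive cells more than 3 SD above its plate mean, without a fluorescence outlier flag or 80% toxicity; inconclusive means no clear call, values can overlap the other calls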;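 further: spot-positive cell cutoff set from DMSO-treated cells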
# DTT redox prof = compounds producing H2O2 with reducing agent – biochemical, NIH compound library profiling, artefact control for MLSCN library redox annotation, primary screen; AID 878; activation, % at 10 µM; actives 0.03% (n = 200,000); DTT-dependent redox cycling H2O2, phenol red/HRP absorbance; 100% = 100 µM peroxide control, 0% = buffer;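 active means activation of at least 50% relative to the plate's high and low controls in the primary single-dose screen; inactive means activation below 50%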;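 further: compound incubated with DTT at 0.8 mM final as the reducing agent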
# Dynein cargo inh = dynein cargo transport inhibition | z-score, hits read low | 3617.4 mouse cells, GR-EGFP nuclear translocation imaging; test concentration mostly 20 µM; stimulated with dexamethasone, 1 µM; hits give low values | actives 0.47% (n = 220,000);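 active means plate z-score of nuclear minus cytoplasmic receptor signal below a set negative limit, without overly bright fluorescence or cell loss, cut at about -3.5 in these data, passing the limit was not always enough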;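 further: z-score of nuclear minus cytoplasmic ring GR-EGFP intensity difference per well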
#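 Buffer or medium – tet-free medium with charcoal-stripped serum · Signal – automated 10x imaging of fixed Hoechst-stained cells · Also added – dexamethasone agonist, 1.0 µM final, for 30 min · Incubation – induction 48 h, compound 1 h, agonist 30 min · Read-out – GR-EGFP nuclear translocation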
# KCC2 secondary = KCC2 (human) modulation, secondary assay. HEK293-KCC2, thallium flux, FluoZin2 fluorescence; hits give high values. AID 1713. normalised thallium flux (F/F0 slope) at 10 µM. actives 15% (n = 3,700). shares compounds with Cl transport mod;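 active means thallium flux slope above the same plate's solvent-only control mean plus 3 SD; inconclusive means the two replicate wells disagree; inactive means no significant difference from solvent-only control wells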
# KCC2 bumet counter = bumetanide-insensitive thallium flux in KCC2 cells with ouabain, counter-screen; shares compounds with Cl transport mod; HEK293-KCC2 + bumetanide/ouabain, thallium flux FluoZin2; hits give high values; normalized thallium flux at 10 µM; actives 49% (n = 3,700);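 active means thallium entry rate above the same plate's blocked-transporter control wells by more than 3 SD; inconclusive means the two repeat wells disagree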;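 further: raw slope of fluorescence over initial fluorescence between 10 and 20 s after thallium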
# KCC2 secondary2 = KCC2 (human) modulation, second secondary assay. AID 1715. actives 23% (n = 3,700). normalized thallium flux at 10 µM. shares compounds with Cl transport mod. HEK293-KCC2, thallium flux FluoZin2 fluorescence; actives lie on both sides; F/F0 rise rate, 10–20 s post-thallium;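 active means thallium flux slope more than 3 SD above or below the plate's solvent-only control mean, mostly below; inconclusive means the two repeat wells disagreed; inactive means no significant shift from solvent-only controls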;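 further: raw slope with 0.1% DMSO as baseline and bumetanide as block control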
# HEK293 Tl flux = parental HEK flux effect, counter-screen; shares compounds with Cl transport mod; HEK293 parental cells, thallium flux FluoZin2, ouabain; baseline-ratio fluorescence slope, 10–20 s after thallium; thallium flux rate (normalised fluorescence) at 10 µM; actives 46% (n = 3,700);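 active means thallium flux rate significantly above the same plate's solvent-only control wells, beyond their mean plus 3 SD; inconclusive means the two replicate wells gave conflicting results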
# KCC2 retest ouab = KCC2 (human) modulation, ouabain retest; shares compounds with Cl transport mod; HEK293-KCC2, thallium flux FluoZin2 fluorescence; bidirectional: low = inhibitor, high = activator; raw Tl+ flux slope (below DMSO = inhibition, above = activation) at 10 µM; actives 48% (n = 3,700); AID 1717;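 active means thallium flux slope beyond 3 SD from same-plate DMSO control mean in most replicates, usually higher, sometimes lower; inconclusive means repeat tests gave conflicting results; inactive means no significant difference from controls in most replicates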;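 further: slope of initial-normalized fluorescence between seconds 10 and 20 after thallium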
# HEK counter2 = parental HEK flux effect, counter-screen 2; thallium flux slope at 10 µM; HEK293 parental, thallium flux FluoZin-2 fluorescence slope; actives 33% (n = 3,700); AID 1718; shares compounds with Cl transport mod;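 active means thallium flux slope above the same plate's solvent-control mean plus 3 SD in both duplicate wells; inconclusive means duplicate wells that disagreed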;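 further: run without ouabain in cells lacking the KCC2 cotransporter; slope of fluorescence scaled to its starting value between 10 and 20 s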
# Numbers without * were called inactive; i = inactive; ? = inconclusive; . = no result given. In the library only some 4.1% were active in any assay of this set; here they are far more common.
SMILES,Cl transport mod,ROMK primary,Autophagy HCS,DTT redox prof,Dynein cargo inh,KCC2 secondary,KCC2 bumet counter,KCC2 secondary2,HEK293 Tl flux,KCC2 retest ouab,HEK counter2
Cc1ccc(C(=O)CSc2ncnc3sc4c(c23)CCC(C)C4)cc1 (stereo unspecified),4.2*,.,i,2,0.18,?,0.037*,0.037,?,?,0.012
O=C(CN(C(=O)Cn1nnc(-c2cccs2)n1)c1ccc2c(c1)OCCO2)NCc1ccccc1,-3.1,.,i,3,-0.22,.,.,.,.,.,.
CCc1cc(-c2n[nH]c(=S)n2Cc2ccccc2)cs1,15*,0.08,i,-1,-0.56,0.0067,0.02*,0.03,0.016*,?,0.011*
C/C(=N\Nc1ccc(Cl)c(C(=O)O)c1)c1ccc[nH]1,-0.069,.,.,.,0.085,.,.,.,.,.,.
Cc1ccccc1OCC(=O)NNC(=O)CCN1C(=O)c2ccccc2C1=O,-3.9*,-0.018,i,7,2,0.0068,0.0056,0.023*,0.0078,?,0.011
Cc1ccc(-n2cccc2/C=N/n2cnnc2)cc1Cl,.,-0.61,i,0,0.33,0.019,0.0046,0.027,0.0067,0.015,0.0096
CN(C)c1ncc(C2=C(Cl)C(=O)C(N3CCCC3)=C(Cl)C2=O)s1,-2,.,i,-3,-4.6,.,.,.,.,.,.
Cn1c(=S)[nH]c2c(c1=O)C(C)(C)Cc1ccccc1-2,83*,1.9,i,0,2,0.066*,0.12*,0.084*,0.096*,0.094*,0.091*
Cc1ccc(-n2nnnc2SCC(=O)NC2CCCc3ccccc32)cc1 (stereo unspecified),-4.6*,-1.8,i,0,-0.61,0.0068,0.0033*,0.026*,?,0.014*,0.0095
Cc1nnc(NC(=O)CSc2ncnc3c2cnn3-c2ccccc2C)s1,-1.9,.,i,0,-0.21,.,.,.,.,.,.
O=c1c2cccnc2[nH]c(=S)n1CCC1=CCCCC1,68*,.,.,3,-0.011,0.041*,0.16*,0.051*,0.074*,0.085*,0.047*
O=C1C=C(O)c2cccc(O)c2C1=O,0.0022,.,.,.,-0.67,.,.,.,.,.,.
COc1ccc(C2=NN(CC(=O)NCc3ccco3)C(=O)CC2)cc1,-0.31,0.85,i,0,1.2,.,.,.,.,.,.
O=C(/C=C/c1ccc(F)cc1)Nc1ccc2[nH]c(=O)[nH]c2c1,-0.58,.,.,.,0.17,.,.,.,.,.,.
CC1(N(O)/C=C2\C=CC=CC2=O)CCCCC1=O (stereo unspecified),0.32,1.5,.,.,0.44,.,.,.,.,.,.
Cc1ccc2nsnc2c1NS(=O)(=O)c1c(C)ccc2nsnc12,7.6*,0.81,i,0,-0.22,0.0064,0.028*,0.035,0.02*,0.029*,0.019*
Oc1[nH]c2ccc(Br)cc2c1N=NC(=S)Nc1ccc(F)cc1,25*,2.4,.,.,0.29,0.0062,0.033*,?,0.015*,0.031*,0.018*
Cc1ccc(-c2nc(CN(Cc3c(C)nn(C)c3C)C(C)C)c(C)o2)o1,0.17,0.75,i,0,0.46,.,.,.,.,.,.
COc1ccc(C(=O)CSC2=C(C#N)C3(CCCCC3)C(C#N)=C(N)N2)cc1,-2.9,0.12,i,-1,2.3,0.0073,0.0052,0.034,0.0064*,0.016*,0.011
O=C1CCN(S(=O)(=O)c2ccccc2)CCN1CCOCc1cccc(F)c1,0.011,.,.,.,-0.13,.,.,.,.,.,.
CCOc1ccc(C(=O)NCc2ccccn2)cc1,0.4,.,i,-3,0.11,.,.,.,.,.,.
CCN(CC)c1c([N+](=O)[O-])c(=O)n(CC)c2ccccc12,-4.6*,.,.,.,0.98,0.0059,0.0031*,0.029,0.0045*,0.017*,0.0076*
Cc1ccc(-n2[nH]c3c4c(ccc3c2=O)C(=O)c2ccccc2C4=O)cc1,0.17,.,i,1,-0.23,.,.,.,.,.,.
CC(C)NCC(O)c1cc(O)cc(O)c1 (stereo unspecified),-2.8*,.,.,.,-1.2,0.0069,0.0059*,0.029,?,0.018,0.012
COc1ccc2nc(NC(=O)c3cccs3)sc2c1,-0.61,.,.,.,-0.9,.,.,.,.,.,.
SMILES,Cl transport mod,ROMK primary,Autophagy HCS,DTT redox prof,Dynein cargo inh,KCC2 secondary,KCC2 bumet counter,KCC2 secondary2,HEK293 Tl flux,KCC2 retest ouab,HEK counter2
CCOc1ccc(-c2nc(-c3cccs3)c(CC(=O)O)s2)cc1OC,-3.1*,0.29,i,-1,0.35,0.017,0.0058*,0.029,0.0072,0.015,0.01
CCOc1ccc(-c2nnc(-c3cccs3)o2)cc1OCC,-0.89,.,i,1,-0.0086,.,.,.,.,.,.
CCCC(CCC(=O)Nc1cccc([N+](=O)[O-])c1)C(=O)O (stereo unspecified),0.39,.,.,.,-0.2,.,.,.,.,.,.
COc1ccc(CNC(=O)c2cc3c(s2)CN(Cc2ccccc2)C3)cc1,-1.3,0.32,i,0,-0.25,.,.,.,.,.,.
Nc1nonc1C(=O)NCCN=Cc1ccccc1O,-4.6*,.,i,2,-0.86,?,?,0.032,0.0081,0.02,0.011
Cc1ccc2c(c1)nnn2C1CCN(S(=O)(=O)c2cccc(S(=O)(=O)N(C)C)c2)CC1,.,0.11,i,0,0.53,0.0069,0.0057,?,0.0064,?,0.0095
CC(C)n1c(SCC(=O)Nc2ccccc2N2CCOCC2)nc2c1c(=O)n(C)c(=O)n2C,.,.,i,3,-0.43,0.0065,0.0042,0.03,0.0075,0.018,0.0098
Cc1ccc(NC(=O)c2cc(N3C(=O)C=CC3=O)ccc2Cl)cc1C,-0.38,-0.76,i,0,-3.4,.,.,.,.,.,.
CNc1ccc(/C=C/C(=O)c2cccc3ccccc23)cc1[N+](=O)[O-],0.35,-0.17,i,0,0.13,.,.,.,.,.,.
Cc1cc(=O)[nH]c(SCC(=O)Nc2nc(-c3ccccc3)cs2)n1,-7.1*,.,i,2,-0.65,0.0079,0.0063,0.034,0.0038,0.015*,0.011
NC(=O)c1ccc(Oc2ccc(C(N)=O)cc2)cc1,-0.56,.,.,.,0.7,.,.,.,.,.,.
CCOC(=O)N1CCN(C(=O)/C=C/c2c(C)nn(-c3ccc(F)cc3)c2Cl)CC1,-2.7,.,i,0,-0.3,.,.,.,.,.,.
